Results on three compounds are retold here after ChEMBL document CHEMBL4145675, “2-Phenylquinoline S. aureus NorA Efflux Pump Inhibitors: Evaluation of the Importance of Methoxy Group Introduction” (J Med Chem, 2018).

Structures are written as SMILES. pIC50: −log10 of the molar value. Converted amounts (≈) assume the structure as drawn. The source made the active and inactive calls. The calls are words filed in the database; no cut-off is given here. Some results are limits rather than exact numbers.

The target of the first data set is T1, Quinolone resistance protein NorA (Staphylococcus aureus) (UniProt P0A0J7).
T1 sequence (whole entry): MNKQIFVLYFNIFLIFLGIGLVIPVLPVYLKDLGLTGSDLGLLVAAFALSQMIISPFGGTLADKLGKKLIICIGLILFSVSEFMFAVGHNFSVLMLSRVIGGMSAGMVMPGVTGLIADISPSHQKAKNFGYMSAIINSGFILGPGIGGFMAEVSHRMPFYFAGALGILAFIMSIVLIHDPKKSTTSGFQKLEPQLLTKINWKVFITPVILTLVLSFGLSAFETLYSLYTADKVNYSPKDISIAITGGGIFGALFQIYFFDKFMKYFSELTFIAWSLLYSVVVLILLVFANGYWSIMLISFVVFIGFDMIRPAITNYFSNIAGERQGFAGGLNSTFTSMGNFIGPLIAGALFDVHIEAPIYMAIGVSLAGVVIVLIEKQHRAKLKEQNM
Kind of data set: Inhibition of NorA in Staphylococcus aureus SA-1199B expressing GrlA A116E mutant assessed as reduction in EtBr efflux at 50 uM incubated for 5 mins by fluorescence based assay.
Conditions: not given
A digest of the protocol: (§1)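 Cells were grown overnight in cation-supplemented Mueller-Hinton broth at 35 °C and subcultured to OD600 0.7–0.8. They were loaded at OD600 0.8 with 25 µM EtBr plus 100 µM CCCP (final) for 20 min at room temperature. Cells were then resuspended in fresh broth with or without compound, 50 µM for the single-point screen or a concentration series for IC50. Fluorescence (ex 485/em 645 nm) was read for 5 min. Inhibition was calculated from the fluorescence decrease versus untreated cells. Biological triplicate, each run twice.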
The term inhibition denotes the drop in the measured response relative to a control, in per cent. `CCCOc1ccc(-c2cc(OCCN(CC)CC)c3c(OC)cccc3n2)cc1`: the inhibition was 96.5%.

Consider `CCCOc1ccc(-c2cc(OCCN3CCCCCC3)c3cc(OC)cc(OC)c3n2)cc1`, for which the inhibition was 80.3%.

Regarding `CCCOc1ccc(-c2cc(OCCN(CC)CC)c3ccc(OC)cc3n2)cc1`, the inhibition stood at 100%.

A further data set deals with Quinolone resistance protein NorA (Staphylococcus aureus, UniProt P0A0J7, A116E). Kind of data set: Inhibition of NorA in Staphylococcus aureus SA-1199B expressing GrlA A116E mutant assessed as reduction in EtBr efflux incubated for 5 mins by fluorescence based assay.
Conditions: not given
A digest of the protocol:
as §1
What is called pIC50 is the IC50 on a negative log10 scale, so that one unit is a factor of ten. On to `CCCOc1ccc(-c2cc(OCCN(CC)CC)c3c(OC)cccc3n2)cc1`, for which the pIC50 was 5.03.

For `CCCOc1ccc(-c2cc(OCCN3CCCCCC3)c3cc(OC)cc(OC)c3n2)cc1`, the pIC50 was 5.74.

With `CCCOc1ccc(-c2cc(OCCN(CC)CC)c3ccc(OC)cc3n2)cc1`, the negative logarithm of the IC50 (pIC50) is 5.33.

The test system of another data set is Staphylococcus aureus. Put plainly: Antimicrobial activity against Staphylococcus aureus SA-1199B expressing wild type norA and co-expressing GrlA A116E mutant by microdilution method. Format: organism-based. The following applies: in vivo. A digest of the protocol:
(§2)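 CLSI broth microdilution MIC of the compound alone. Strains: SA-K1902 (norA deleted), SA-K2378 (SA-K1902 carrying norA plus its promoter on multicopy plasmid pCU1), SA-1199B (norA overexpressing, GrlA A116E).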
On the technique in general: Broth dilution looks for growth in wells or tubes with falling amounts of substance.
In turn, `CCCOc1ccc(-c2cc(OCCN(CC)CC)c3c(OC)cccc3n2)cc1` returned an MIC of 30.6 µM (≈ 12.5 µg/mL).

`CCCOc1ccc(-c2cc(OCCN3CCCCCC3)c3cc(OC)cc(OC)c3n2)cc1` came in with an MIC greater than 215 µM.

`CCCOc1ccc(-c2cc(OCCN(CC)CC)c3ccc(OC)cc3n2)cc1` showed an MIC greater than 245 µM.

In the next data set the target is T1, Quinolone resistance protein NorA (Staphylococcus aureus). Kind of data set: Inhibition of NorA in Staphylococcus aureus SA-1199B expressing GrlA A116E mutant assessed as minimal potentiating drug concentration causing 8 fold reduction in ciprofloxacin MIC by microdilution method based Checkerboard assay.
Conditions: not given
As for `CCCOc1ccc(-c2cc(OCCN(CC)CC)c3c(OC)cccc3n2)cc1`, the Activity came out at 3.13 µg/mL.

`CCCOc1ccc(-c2cc(OCCN3CCCCCC3)c3cc(OC)cc(OC)c3n2)cc1`: the Activity amounted to 1.56 µg/mL.

Take `CCCOc1ccc(-c2cc(OCCN(CC)CC)c3ccc(OC)cc3n2)cc1`: the Activity was 6.25 µg/mL.

A further data set concerns Staphylococcus aureus. Kind of data set: Synergistic potentiation of ciprofloxacin-induced antimicrobial activity against wild type Staphylococcus aureus ATCC 25923 at 0.78 to 100 ug/ml by microdilution method based Checkerboard assay. Format: functional, organism-based.
Conditions: not given
In the case of `CCCOc1ccc(-c2cc(OCCN(CC)CC)c3c(OC)cccc3n2)cc1`, the “synergistic potentiation of ciprofloxacin activity” value (“synergistic potentiation” below) was “Active”.

`CCCOc1ccc(-c2cc(OCCN3CCCCCC3)c3cc(OC)cc(OC)c3n2)cc1`: the “synergistic potentiation” value is “Active”.

Take `CCCOc1ccc(-c2cc(OCCN(CC)CC)c3ccc(OC)cc3n2)cc1`: the “synergistic potentiation” value was “Active”.

A further data set deals with Staphylococcus aureus. Kind of data set: Synergistic potentiation of ciprofloxacin-induced antimicrobial activity against Staphylococcus aureus SA-1199 at 0.78 to 100 ug/ml by microdilution method based Checkerboard assay. Format: functional, organism-based.
Conditions: not given
In the case of `CCCOc1ccc(-c2cc(OCCN(CC)CC)c3c(OC)cccc3n2)cc1`, the inhibition entry is “Active”.

In the case of `CCCOc1ccc(-c2cc(OCCN3CCCCCC3)c3cc(OC)cc(OC)c3n2)cc1`, the inhibition result was “Active”.

As for `CCCOc1ccc(-c2cc(OCCN(CC)CC)c3ccc(OC)cc3n2)cc1`, the inhibition result is “Active”.

Another data set addresses T1, Quinolone resistance protein NorA (Staphylococcus aureus). Put plainly: Inhibition of NorA in Staphylococcus aureus SA-1199B expressing GrlA A116E mutant assessed as synergistic potentiation of ciprofloxacin-induced antimicrobial activity at 0.78 to 100 ug/ml by microdilution method based Checkerboard assay.
Conditions: not given
`CCCOc1ccc(-c2cc(OCCN(CC)CC)c3c(OC)cccc3n2)cc1`: the inhibition entry was “Active”.

For the compound `CCCOc1ccc(-c2cc(OCCN3CCCCCC3)c3cc(OC)cc(OC)c3n2)cc1`, the inhibition entry was “Active”.

For the compound `CCCOc1ccc(-c2cc(OCCN(CC)CC)c3ccc(OC)cc3n2)cc1`, the inhibition result was “Active”.

A further data set has the same target. Put plainly: Inhibition of NorA in Staphylococcus aureus SA-1199B expressing GrlA A116E mutant assessed as synergistic potentiation of ciprofloxacin-induced antimicrobial activity at 0.78 ug/ml by microdilution method based Checkerboard assay.
Conditions: not given
Take `CCCOc1ccc(-c2cc(OCCN(CC)CC)c3c(OC)cccc3n2)cc1`: the inhibition entry is “Active”.

Turning to `CCCOc1ccc(-c2cc(OCCN3CCCCCC3)c3cc(OC)cc(OC)c3n2)cc1`, the inhibition result was “Active”.

Take `CCCOc1ccc(-c2cc(OCCN(CC)CC)c3ccc(OC)cc3n2)cc1`: the inhibition result was “Active”.

The next data set shares this target. Kind of data set: Inhibition of NorA in Staphylococcus aureus SA-K2378 assessed as synergistic potentiation of ciprofloxacin-induced antimicrobial activity at 0.78 to 100 ug/ml by microdilution method based Checkerboard assay.
Conditions: not given
On to `CCCOc1ccc(-c2cc(OCCN(CC)CC)c3ccc(OC)cc3n2)cc1`, for which the inhibition entry was “Active”.

In a further data set the test system is Staphylococcus aureus. Put plainly: Synergistic potentiation of ciprofloxacin-induced antimicrobial activity against norA deleted Staphylococcus aureus SA-K1902 at 0.78 to 100 ug/ml by microdilution method based Checkerboard assay. Format: functional, organism-based.
Conditions: not given
`CCCOc1ccc(-c2cc(OCCN(CC)CC)c3ccc(OC)cc3n2)cc1`: the result was inactive.

In the next data set the target is T1, Quinolone resistance protein NorA (Staphylococcus aureus). Put plainly: Inhibition of NorA in Staphylococcus aureus SA-K2378 assessed as synergistic potentiation of ciprofloxacin-induced antimicrobial activity at 0.78 ug/ml by microdilution method based Checkerboard assay.
Conditions: not given
For the compound `CCCOc1ccc(-c2cc(OCCN(CC)CC)c3ccc(OC)cc3n2)cc1`, the fold change (FC) amounted to 16.

Test system in the next data set: not listed separately
Kind of data set: Cytotoxicity in human HepG2 cells assessed as reduction in cell viability incubated for 24 hrs by ATP bioluminescence assay. Format: cell-based.
Conditions: not given
In short, it runs like this:
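Cells were grown to confluence overnight in RPMI 1640 with 10% heat-inactivated fetal calf serum, penicillin and streptomycin. Monolayers were exposed for 24 h at 37 °C to scalar concentrations (0-250 µg/mL). Viability was read by ATP bioluminescence, each concentration in triplicate. CC50 is the concentration reducing cell number by 50% versus untreated controls.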
Usually CC50 stands for the concentration at which the toxic effect on the cells reaches its halfway point. On to `CCCOc1ccc(-c2cc(OCCN(CC)CC)c3ccc(OC)cc3n2)cc1`, for which the CC50 at 24 h came out at 7.7 µg/mL (≈ 18.8 µM).

The next data set deals with Staphylococcus aureus. Kind of data set: Antimicrobial activity against Staphylococcus aureus ATCC 25923 by microdilution method. The following applies: in vivo. Type of data set: organism-based. A digest of the protocol: (§3)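 Broth microdilution MIC per CLSI guidelines. ATCC 25923 is norA wild-type. SA-1199B overexpresses norA and carries an A116E GrlA substitution.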
In turn, `CCCOc1ccc(-c2cc(OCCN(CC)CC)c3c(OC)cccc3n2)cc1` returned an MIC of 12.5 µg/mL (≈ 30.6 µM).

`CCCOc1ccc(-c2cc(OCCN3CCCCCC3)c3cc(OC)cc(OC)c3n2)cc1`: the MIC is greater than 100 µg/mL.

`CCCOc1ccc(-c2cc(OCCN(CC)CC)c3ccc(OC)cc3n2)cc1`: the MIC is 50 µg/mL (≈ 122 µM).

The test system of the next data set is Staphylococcus aureus. Kind of data set: Antimicrobial activity against Staphylococcus aureus SA-1199B expressing wild type norA by microdilution method. Type of data set: organism-based. The following applies: in vivo. A digest of the protocol: as §3
In turn, `CCCOc1ccc(-c2cc(OCCN(CC)CC)c3c(OC)cccc3n2)cc1` came in with an MIC of 12.5 µg/mL (≈ 30.6 µM).

In the case of `CCCOc1ccc(-c2cc(OCCN3CCCCCC3)c3cc(OC)cc(OC)c3n2)cc1`, the MIC is greater than 100 µg/mL.

The compound `CCCOc1ccc(-c2cc(OCCN(CC)CC)c3ccc(OC)cc3n2)cc1` displayed an MIC greater than 100 µg/mL.

In a further data set the test system is Staphylococcus aureus. Put plainly: Antimicrobial activity against NorA deficient Staphylococcus aureus SA-K1902 by microdilution method. Type of data set: organism-based. The following applies: in vivo. In short, it runs like this: as §2
With `CCCOc1ccc(-c2cc(OCCN(CC)CC)c3ccc(OC)cc3n2)cc1`, the MIC came out at 25 µg/mL (≈ 61.2 µM).
